Assays:
[1] = molecular target: RAC-alpha serine/threonine-protein kinase (Homo sapiens) (UniProt P31749); assay: Inhibition of AKT1/PKBalpha at 10 uM by HTRF assay relative to control
In short: (§1)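 HTRF kinase assay, one panel of kinases. Inhibitor stock 50 µM in 100% DMSO; tested at 10 µM. ATP and substrate at final levels near Km. Final buffer: 50 mM Hepes/NaOH pH 7.4, 40 µM Na3VO4, 0.005% Tween-20, 1 mM DTT, MnCl2 or MgCl2 at kinase-dependent levels. Started by adding ATP/substrate. Reaction run at room temperature, time varied by kinase. Detection mix in 50 mM Hepes pH 7.4, 0.1% BSA, 150 mM KF, incubated ≥1 h at room temperature. Activity expressed as % of uninhibited control; n=2.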

[2] = molecular target: Tyrosine-protein kinase Lck (Homo sapiens) (UniProt P06239); assay: Inhibition of Lck at 10 uM by HTRF assay relative to control; in short: as §1
[3] = molecular target: Platelet-derived growth factor receptor beta (Homo sapiens) (UniProt P09619); assay: Inhibition of PDGFRbeta at 10 uM by HTRF assay relative to control; in short: as §1
[4] = molecular target: Rho-associated protein kinase 2 (Homo sapiens) (UniProt O75116); assay: Inhibition of ROCK2 at 10 uM by HTRF assay relative to control; in short: as §1
[5] = Inhibition of AMPKalpha at 10 uM by HTRF assay relative to control; in short: as §1
[6] = Inhibition of PKA at 10 uM by HTRF assay relative to control; in short: as §1
[7] = molecular target: T1, Ephrin type-B receptor 4 (Homo sapiens) (UniProt P54760); assay: Inhibition of EphB4 at 10 uM by HTRF assay relative to control; in short: as §1
T1 sequence (whole entry): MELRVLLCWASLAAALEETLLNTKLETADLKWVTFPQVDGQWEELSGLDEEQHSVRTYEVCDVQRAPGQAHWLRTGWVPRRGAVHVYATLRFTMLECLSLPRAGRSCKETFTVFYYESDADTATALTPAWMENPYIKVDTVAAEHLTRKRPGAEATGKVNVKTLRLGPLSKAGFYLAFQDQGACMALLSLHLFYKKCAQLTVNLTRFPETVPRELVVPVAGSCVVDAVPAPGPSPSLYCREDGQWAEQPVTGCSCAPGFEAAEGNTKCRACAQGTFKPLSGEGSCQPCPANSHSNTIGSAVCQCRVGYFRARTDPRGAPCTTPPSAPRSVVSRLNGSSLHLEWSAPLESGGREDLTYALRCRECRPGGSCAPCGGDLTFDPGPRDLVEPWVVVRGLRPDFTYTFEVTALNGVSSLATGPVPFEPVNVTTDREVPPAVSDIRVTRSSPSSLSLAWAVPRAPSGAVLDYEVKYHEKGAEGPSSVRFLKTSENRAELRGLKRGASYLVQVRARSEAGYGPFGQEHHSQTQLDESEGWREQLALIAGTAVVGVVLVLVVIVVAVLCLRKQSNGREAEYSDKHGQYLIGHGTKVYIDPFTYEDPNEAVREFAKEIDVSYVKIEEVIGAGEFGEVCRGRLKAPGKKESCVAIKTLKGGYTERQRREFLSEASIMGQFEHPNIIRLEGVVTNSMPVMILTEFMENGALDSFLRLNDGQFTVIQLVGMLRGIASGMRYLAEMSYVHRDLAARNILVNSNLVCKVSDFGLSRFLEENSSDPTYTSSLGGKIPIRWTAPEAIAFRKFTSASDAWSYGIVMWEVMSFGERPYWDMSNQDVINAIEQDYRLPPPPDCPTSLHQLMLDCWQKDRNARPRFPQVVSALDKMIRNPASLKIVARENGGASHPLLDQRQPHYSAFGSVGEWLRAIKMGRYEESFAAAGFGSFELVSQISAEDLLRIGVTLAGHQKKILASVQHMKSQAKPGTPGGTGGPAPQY

[8] = molecular target: T2, Serine/threonine-protein kinase Chk1 (Homo sapiens) (UniProt O14757); assay: Inhibition of CHK1 at 10 uM by HTRF assay relative to control; in short: as §1
T2 sequence (whole entry): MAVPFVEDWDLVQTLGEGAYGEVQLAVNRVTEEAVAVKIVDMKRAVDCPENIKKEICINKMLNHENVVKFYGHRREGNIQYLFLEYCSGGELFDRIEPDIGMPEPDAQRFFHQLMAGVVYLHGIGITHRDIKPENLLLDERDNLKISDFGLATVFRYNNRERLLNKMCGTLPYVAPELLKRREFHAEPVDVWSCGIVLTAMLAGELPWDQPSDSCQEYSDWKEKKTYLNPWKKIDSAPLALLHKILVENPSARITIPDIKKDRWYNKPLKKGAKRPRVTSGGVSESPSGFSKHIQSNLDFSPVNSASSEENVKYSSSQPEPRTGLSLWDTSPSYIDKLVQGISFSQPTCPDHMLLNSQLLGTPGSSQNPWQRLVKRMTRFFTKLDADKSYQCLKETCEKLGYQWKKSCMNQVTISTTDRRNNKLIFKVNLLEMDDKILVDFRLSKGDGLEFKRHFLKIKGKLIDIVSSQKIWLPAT

[9] = molecular target: Cyclin-dependent kinase 1 (Homo sapiens) (UniProt P06493); assay: Inhibition of CDK1 at 10 uM by HTRF assay relative to control; in short: as §1
[10] = molecular target: Insulin-like growth factor 1 receptor (Homo sapiens) (UniProt P08069); assay: Inhibition of IGF1R at 10 uM by HTRF assay relative to control; in short: as §1

Rho-associated protein kinase 2 (Homo sapiens), sequence (O75116 whole entry, looked up): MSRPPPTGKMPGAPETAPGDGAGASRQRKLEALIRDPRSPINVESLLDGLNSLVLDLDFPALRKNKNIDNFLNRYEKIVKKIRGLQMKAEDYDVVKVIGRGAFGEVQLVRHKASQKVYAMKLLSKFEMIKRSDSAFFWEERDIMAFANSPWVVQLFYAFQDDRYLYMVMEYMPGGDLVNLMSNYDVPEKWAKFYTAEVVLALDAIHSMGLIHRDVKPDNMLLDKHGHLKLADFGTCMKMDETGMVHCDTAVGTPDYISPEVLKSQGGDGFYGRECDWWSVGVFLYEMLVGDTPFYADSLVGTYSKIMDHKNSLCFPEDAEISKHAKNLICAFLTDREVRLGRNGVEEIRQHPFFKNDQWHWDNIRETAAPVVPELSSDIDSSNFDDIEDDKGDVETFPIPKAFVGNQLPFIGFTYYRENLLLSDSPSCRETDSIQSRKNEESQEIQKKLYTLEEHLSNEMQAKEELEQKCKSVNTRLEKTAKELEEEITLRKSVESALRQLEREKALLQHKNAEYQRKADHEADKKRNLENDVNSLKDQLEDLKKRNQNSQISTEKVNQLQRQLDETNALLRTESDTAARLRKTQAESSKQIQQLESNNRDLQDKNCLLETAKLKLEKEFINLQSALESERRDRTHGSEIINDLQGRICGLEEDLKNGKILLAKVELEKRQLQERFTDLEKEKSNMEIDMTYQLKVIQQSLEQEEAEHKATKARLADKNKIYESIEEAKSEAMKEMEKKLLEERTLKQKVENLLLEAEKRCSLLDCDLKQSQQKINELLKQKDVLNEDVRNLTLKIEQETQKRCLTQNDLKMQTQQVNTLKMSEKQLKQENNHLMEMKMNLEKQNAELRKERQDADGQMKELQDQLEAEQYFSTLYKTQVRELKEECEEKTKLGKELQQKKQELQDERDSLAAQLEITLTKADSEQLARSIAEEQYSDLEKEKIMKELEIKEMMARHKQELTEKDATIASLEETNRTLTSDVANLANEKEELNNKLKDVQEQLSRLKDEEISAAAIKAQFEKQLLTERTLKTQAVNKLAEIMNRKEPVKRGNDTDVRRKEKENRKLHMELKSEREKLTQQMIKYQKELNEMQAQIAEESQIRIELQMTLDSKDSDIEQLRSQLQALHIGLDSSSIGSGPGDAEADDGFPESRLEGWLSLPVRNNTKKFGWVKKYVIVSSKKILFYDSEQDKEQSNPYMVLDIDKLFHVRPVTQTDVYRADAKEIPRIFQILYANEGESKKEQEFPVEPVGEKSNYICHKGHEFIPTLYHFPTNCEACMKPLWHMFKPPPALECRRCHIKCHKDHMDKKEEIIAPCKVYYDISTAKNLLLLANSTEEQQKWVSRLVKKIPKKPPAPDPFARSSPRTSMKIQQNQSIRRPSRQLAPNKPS
Tyrosine-protein kinase Lck (Homo sapiens), sequence (P06239 2-509 limits assumed): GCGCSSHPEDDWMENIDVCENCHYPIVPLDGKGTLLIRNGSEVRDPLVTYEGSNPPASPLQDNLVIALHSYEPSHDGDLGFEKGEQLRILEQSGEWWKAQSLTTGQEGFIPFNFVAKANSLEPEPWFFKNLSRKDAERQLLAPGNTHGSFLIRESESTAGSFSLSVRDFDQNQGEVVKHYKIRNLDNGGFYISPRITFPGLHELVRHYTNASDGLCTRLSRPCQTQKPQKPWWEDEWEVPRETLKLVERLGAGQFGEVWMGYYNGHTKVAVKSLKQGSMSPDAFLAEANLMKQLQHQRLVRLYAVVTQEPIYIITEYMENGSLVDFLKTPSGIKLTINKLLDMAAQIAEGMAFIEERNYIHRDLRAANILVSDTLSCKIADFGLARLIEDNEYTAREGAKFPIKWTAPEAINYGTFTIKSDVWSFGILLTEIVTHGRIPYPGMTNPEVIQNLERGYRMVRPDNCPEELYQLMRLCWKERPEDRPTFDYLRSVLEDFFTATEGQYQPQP
Platelet-derived growth factor receptor beta (Homo sapiens), sequence (P09619 whole entry): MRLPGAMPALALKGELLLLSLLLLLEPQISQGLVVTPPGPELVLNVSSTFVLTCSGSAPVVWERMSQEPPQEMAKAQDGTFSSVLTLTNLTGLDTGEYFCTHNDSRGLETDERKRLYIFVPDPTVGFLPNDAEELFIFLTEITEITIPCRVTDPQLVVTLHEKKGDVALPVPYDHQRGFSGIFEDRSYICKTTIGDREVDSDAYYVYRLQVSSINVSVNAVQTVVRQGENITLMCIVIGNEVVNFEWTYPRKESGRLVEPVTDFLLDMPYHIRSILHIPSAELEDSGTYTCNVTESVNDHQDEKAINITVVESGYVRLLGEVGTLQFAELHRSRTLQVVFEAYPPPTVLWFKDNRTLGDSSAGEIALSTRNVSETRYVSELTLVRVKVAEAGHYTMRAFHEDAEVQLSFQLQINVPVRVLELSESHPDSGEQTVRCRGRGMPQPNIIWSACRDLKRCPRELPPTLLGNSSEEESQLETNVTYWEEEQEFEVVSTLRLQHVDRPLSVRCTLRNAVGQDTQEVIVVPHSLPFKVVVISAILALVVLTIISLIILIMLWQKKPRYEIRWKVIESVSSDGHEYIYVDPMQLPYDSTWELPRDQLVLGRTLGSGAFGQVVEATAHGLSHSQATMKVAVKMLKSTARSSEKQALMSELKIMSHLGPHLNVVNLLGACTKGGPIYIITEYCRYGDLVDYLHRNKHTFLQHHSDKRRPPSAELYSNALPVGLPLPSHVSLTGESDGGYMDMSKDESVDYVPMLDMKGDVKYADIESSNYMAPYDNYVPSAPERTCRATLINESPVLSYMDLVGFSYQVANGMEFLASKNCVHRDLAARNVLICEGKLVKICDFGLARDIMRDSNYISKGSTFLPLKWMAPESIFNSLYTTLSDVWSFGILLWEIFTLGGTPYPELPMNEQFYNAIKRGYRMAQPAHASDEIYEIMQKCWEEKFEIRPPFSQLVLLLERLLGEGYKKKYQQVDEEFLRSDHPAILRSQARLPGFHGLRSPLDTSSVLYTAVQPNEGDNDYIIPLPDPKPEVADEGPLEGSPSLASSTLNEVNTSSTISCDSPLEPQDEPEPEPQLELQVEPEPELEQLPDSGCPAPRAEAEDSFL
Cyclin-dependent kinase 1 (Homo sapiens), sequence (P06493 whole entry, looked up): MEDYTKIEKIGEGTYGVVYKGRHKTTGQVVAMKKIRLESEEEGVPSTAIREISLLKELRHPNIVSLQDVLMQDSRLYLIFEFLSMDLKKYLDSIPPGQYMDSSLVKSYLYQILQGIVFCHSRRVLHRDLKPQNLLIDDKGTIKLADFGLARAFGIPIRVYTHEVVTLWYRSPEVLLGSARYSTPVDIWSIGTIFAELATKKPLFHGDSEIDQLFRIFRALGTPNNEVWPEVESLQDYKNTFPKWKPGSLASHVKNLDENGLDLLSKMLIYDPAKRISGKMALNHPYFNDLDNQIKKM
RAC-alpha serine/threonine-protein kinase (Homo sapiens), sequence (P31749 whole entry): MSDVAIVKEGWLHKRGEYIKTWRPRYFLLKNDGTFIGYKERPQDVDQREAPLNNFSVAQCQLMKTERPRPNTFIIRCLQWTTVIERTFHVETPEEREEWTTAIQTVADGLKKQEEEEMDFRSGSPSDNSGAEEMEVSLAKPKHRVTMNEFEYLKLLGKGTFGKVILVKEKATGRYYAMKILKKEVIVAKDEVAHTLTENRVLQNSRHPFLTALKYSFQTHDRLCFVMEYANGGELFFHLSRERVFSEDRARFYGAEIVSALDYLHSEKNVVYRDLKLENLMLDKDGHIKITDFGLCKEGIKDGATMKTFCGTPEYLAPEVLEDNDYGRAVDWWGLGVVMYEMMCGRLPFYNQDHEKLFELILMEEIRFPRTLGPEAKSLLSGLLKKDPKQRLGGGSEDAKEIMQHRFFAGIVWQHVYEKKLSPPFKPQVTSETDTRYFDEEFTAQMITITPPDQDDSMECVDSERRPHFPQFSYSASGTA

inhibition [1] [%]	inhibition [2] [%]	inhibition [3] [%]	inhibition [4] [%]	inhibition [5] [%]	inhibition [6] [%]	inhibition [7] [%]	inhibition [8] [%]	inhibition [9] [%]	inhibition [10] [%]	SMILES
5	42	85	93	54	16	0	6	0	32	O=C(NCc1cccnc1)c1cccc(-c2ccc(Nc3ccc4ncsc4c3)nn2)c1
0	32	26	13	11	0	0	4	1	5	O=C(NCc1ccncc1)c1cccc(Nc2cc(Nc3cccc(Br)c3)ncn2)c1

The remaining lines, values behind:

SMILES	inhibition [1] [%]	inhibition [2] [%]	inhibition [3] [%]	inhibition [4] [%]	inhibition [5] [%]	inhibition [6] [%]	inhibition [7] [%]	inhibition [8] [%]	inhibition [9] [%]	inhibition [10] [%]
CC(=O)N1CCN(C(=O)c2cccc(Nc3cc(N(C)c4cccc(C)c4)ncn3)c2)CC1	0	27	42	0	0	0	0	2	0	0
Cc1cccc(N(C)c2cc(Nc3cccc(C(=O)N(C)CCc4ccccn4)c3)ncn2)c1	2	10	23	0	0	0	0	6	0	0
COC[C@@H]1CCCN1C(=O)C1CCCN1c1cc(Nc2cccc(Br)c2)ncn1 (stereo not given in full)	0	0	6	0	0	8	0	2	0	0
COc1cccc(Nc2cc(N3CCC[C@H]3C(=O)NCCc3ccc(O)cc3)nc(N)n2)c1	1	0	0	0	9	0	0	2	0	0
Clc1ccc2sc(CN3CCN(c4ncnc5c4CN(Cc4ccccc4)CC5)CC3)cc2c1	2	0	5	0	16	0	0	5	0	0
